inhibition, ΔTm and Activity data for one molecule are collected here from ChEMBL document CHEMBL4350961, “Discovery of Pyrrolo[3,2- d]pyrimidin-4-one Derivatives as a New Class of Potent and Cell-Active Inhibitors of P300/CBP-Associated Factor Bromodomain” (J Med Chem, 2019).

Calls of active or inactive are those of the source. The calls are words filed in the database; no cut-off is given here.

In assay [1] the test system is Angiopoietin-1 receptor (Homo sapiens), Q02763 [Q939H,Q940H]. Briefly: Inhibition of human Tie2 Q939H/Q940H mutant (771 to end residues) using poly(Glu, Tyr) 4:1 as substrate measured after 40 mins in presence of [gamma33P]ATP by scintillation counting method.
Assay [2] deals with Dual specificity protein kinase CLK3 (Homo sapiens) (UniProt P49761). Briefly: Inhibition of recombinant full-length human CLK3 at 10 uM using ERMRPRKRQGSVRRRV as substrate measured after 40 mins in presence of [gamma33P]ATP by scintillation counting method.
The test system of assay [3] is Receptor-type tyrosine-protein kinase FLT3 (Homo sapiens), P36888 [D835Y]. Briefly: Inhibition of recombinant human Flt3 D835Y mutant (564 to end residues) at 10 uM using EAIYAAPFAKKK as substrate measured after 40 mins in presence of [gamma33P]ATP by scintillation counting method.
The target in assay [4] is Inhibitor of nuclear factor kappa-B kinase subunit alpha (Homo sapiens) (UniProt O15111). Briefly: Inhibition of recombinant full-length human IKKalpha (959 to end residues) at 10 uM using peptide substrate measured after 40 mins in presence of [gamma33P]ATP by scintillation counting method.
In assay [5] the target is Phosphatidylinositol 3-kinase C2 domain-containing subunit gamma (Homo sapiens) (UniProt O75747). The assay is described as follows: Inhibition of recombinant human PI3KC2gamma (468 to 1203 residues) at 10 uM using phosphatidylinositol as substrate measured after 40 mins by HTRF assay.
Assay [6] has as its target CDK7/Cyclin H/MNAT1 (Homo sapiens) (UniProt P51946+P50613+P51948). Briefly: Inhibition of recombinant full length human CDK7/cyclin H/MAT1 at 10 uM using peptide substrate measured after 40 mins in presence of [gamma33P]ATP by scintillation counting method. Format: protein-complex assay.
Assay [7] addresses Fibroblast growth factor receptor 1 (Homo sapiens) (UniProt P11362). The assay is described as follows: Inhibition of recombinant human FGFR1 (456 to 765 residues) at 10 uM using KKKSPGEYVNIEFG as substrate measured after 40 mins in presence of [gamma33P]ATP by scintillation counting method.
Assay [8] has as its target Tyrosine-protein kinase ABL1 (Homo sapiens) (UniProt P00519). Briefly: Inhibition of recombinant human ABL (27 to end residues) at 10 uM using EAIYAAPFAKKK as substrate measured after 40 mins in presence of [gamma33P]ATP by scintillation counting method.
Assay [9] deals with Dual specificity tyrosine-phosphorylation-regulated kinase 3 (Homo sapiens) (UniProt O43781). The assay is described as follows: Inhibition of recombinant full-length human DYRK3 at 10 uM using RRRFRPASPLRGPPK as substrate measured after 40 mins in presence of [gamma33P]ATP by scintillation counting method.
Assay [10] deals with CDC7/Cyclin B1 (Homo sapiens) (UniProt P14635+O00311). The assay is described as follows: Inhibition of recombinant full-length human CDC7/cyclinB1 at 10 uM using Histone H1 as substrate measured after 120 mins in presence of [gamma33P]ATP by scintillation counting method. It counts as protein-complex assay.
The target in assay [11] is Transcription initiation factor TFIID subunit 1-like (Homo sapiens) (UniProt Q8IZX4). The assay is described as follows: Inhibition of human TAF1L (1428 to end residues) using RRRFRPASPLRGPPK as substrate measured after 120 mins in presence of [gamma33P]ATP by scintillation counting method.
Assay [12] has as its target 3-phosphoinositide-dependent protein kinase 1 (Homo sapiens) (UniProt O15530). Briefly: Inhibition of recombinant human PDK1 (52 to end residues) at 10 uM using PDKtide as substrate measured after 40 mins in presence of [gamma33P]ATP by scintillation counting method.
The subject of assay [13] is RAC-beta serine/threonine-protein kinase (Homo sapiens), P31751 [S474D]. Briefly: Inhibition of recombinant full-length human PKBbeta S474D mutant (120 to end residues) at 10 uM using GRPRTSSFAEGKK as substrate measured after 40 mins in presence of [gamma33P]ATP by scintillation counting method.
For assay [14], the system named is Mast/stem cell growth factor receptor Kit (Homo sapiens), P10721 [D816V]. Briefly: Inhibition of recombinant human c-Kit D816V mutant (544 to end residues) at 10 uM using poly(Glu, Tyr) 4:1 as substrate measured after 40 mins in presence of [gamma33P]ATP by scintillation counting method.
The test system of assay [15] is Tyrosine-protein kinase receptor UFO (Homo sapiens), P30530 [Q764R]. Briefly: Inhibition of recombinant human AXL Q764R mutant (473 to end residues) at 10 uM using KKSRGDYMTMQIG as substrate measured after 40 mins in presence of [gamma33P]ATP by scintillation counting method.
Assay [16] addresses Casein kinase 2 (Homo sapiens) (UniProt P67870+P68400+P19784+Q8NEV1). The assay is described as follows: Inhibition of human CK2 at 10 uM. Format: protein assay. The method, boiled down:
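Kinase panel of 422 kinases screened by Eurofins KinaseProfiler at a single test-compound concentration of 10 µM.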

The target of assay [17] is Transcription initiation factor TFIID subunit 1 (Homo sapiens) (UniProt P21675). The assay is described as follows: Binding affinity to human N-terminal His-tagged TAF1 bromodomain1 assessed as change in melting temperature at 10 uM by SYPRO orange dye-based fluorescence assay. In short, it runs like this:
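Thermal shift with His-tagged human bromodomain at 2 μM final in 10 mM HEPES pH 7.5, 500 mM NaCl. Compound at 10 μM final with 0.1% DMSO; SYPRO Orange at 1:1000. Equilibrated 3 min at 25 °C, then heated from 25 to 95 °C at 1 °C/min. Melting temperature shift taken from fluorescence; at least duplicate.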

Assay [18] concerns the target MAPK/MAK/MRK overlapping kinase (Homo sapiens) (UniProt Q9UQ07). Briefly: Inhibition of recombinant human MOK (1 to 343 residues) at 10 uM using RSRSRSRSRSRSRSR as substrate measured after 40 mins in presence of [gamma33P]ATP by scintillation counting method.
In assay [19] the target is LIM domain kinase 2 (Homo sapiens) (UniProt P53671). Briefly: Inhibition of recombinant human LIMK2 at 10 uM by radiometric method.
For assay [20], the target named is Maternal embryonic leucine zipper kinase (Homo sapiens) (UniProt Q14680). Briefly: Inhibition of recombinant human MELK (1 to 340 residues) at 10 uM using KKLNRTLSFAEPG as substrate measured after 40 mins in presence of [gamma33P]ATP by scintillation counting method.
Assay [21] concerns Eukaryotic elongation factor 2 kinase (Homo sapiens), O00418 [H23R]. Briefly: Inhibition of recombinant human EEF2K H23R mutant (2 to end residues) at 10 uM using RKKFGESEKTKTKEFL as substrate measured after 40 mins in presence of [gamma33P]ATP by scintillation counting method.
The target of assay [22] is Bromodomain testis-specific protein (Homo sapiens) (UniProt Q58F21). Briefly: Binding affinity to human partial length BRDT bromodomain 1 (N21 to E137 residues) expressed in bacterial expression system at 1 uM by BROMOscan assay. In short, it runs like this: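 BROMOscan bromodomain cross-screen run by an outside service, compound at 1 µM against 32 recombinant bromodomains. Binding given as percent of control.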

Sequence of Angiopoietin-1 receptor (Homo sapiens), Q02763 [Q939H,Q940H] (Q02763 whole entry Q939H/Q940H): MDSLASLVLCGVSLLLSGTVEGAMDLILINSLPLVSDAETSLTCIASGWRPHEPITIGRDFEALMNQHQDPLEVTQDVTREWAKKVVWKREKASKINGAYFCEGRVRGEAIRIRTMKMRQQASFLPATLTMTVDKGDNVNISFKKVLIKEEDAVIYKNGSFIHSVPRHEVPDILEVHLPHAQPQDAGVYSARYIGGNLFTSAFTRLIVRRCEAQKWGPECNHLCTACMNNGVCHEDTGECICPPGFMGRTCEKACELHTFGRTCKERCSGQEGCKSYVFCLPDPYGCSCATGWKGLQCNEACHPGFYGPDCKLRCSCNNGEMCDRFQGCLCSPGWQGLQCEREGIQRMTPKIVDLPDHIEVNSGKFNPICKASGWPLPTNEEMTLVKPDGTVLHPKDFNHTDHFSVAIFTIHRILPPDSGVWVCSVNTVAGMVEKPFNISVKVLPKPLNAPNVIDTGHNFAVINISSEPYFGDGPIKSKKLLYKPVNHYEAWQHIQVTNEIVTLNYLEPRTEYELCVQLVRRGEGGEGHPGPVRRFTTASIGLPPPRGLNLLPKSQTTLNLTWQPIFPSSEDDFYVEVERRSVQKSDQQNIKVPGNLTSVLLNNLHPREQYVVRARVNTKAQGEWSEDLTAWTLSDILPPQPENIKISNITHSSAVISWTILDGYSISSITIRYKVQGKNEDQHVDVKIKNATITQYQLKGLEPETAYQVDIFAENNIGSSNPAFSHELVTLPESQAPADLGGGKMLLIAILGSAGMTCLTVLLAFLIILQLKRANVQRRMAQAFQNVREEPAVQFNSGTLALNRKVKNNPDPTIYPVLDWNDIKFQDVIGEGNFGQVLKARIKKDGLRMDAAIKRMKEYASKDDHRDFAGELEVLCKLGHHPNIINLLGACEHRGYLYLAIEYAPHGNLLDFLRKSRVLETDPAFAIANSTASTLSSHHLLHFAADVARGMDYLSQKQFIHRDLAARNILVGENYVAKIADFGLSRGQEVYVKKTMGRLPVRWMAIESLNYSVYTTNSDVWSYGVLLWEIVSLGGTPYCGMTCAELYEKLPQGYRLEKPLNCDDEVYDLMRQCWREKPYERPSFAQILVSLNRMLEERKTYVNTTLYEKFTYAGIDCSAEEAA
Sequence of Mast/stem cell growth factor receptor Kit (Homo sapiens), P10721 [D816V] (P10721 whole entry D816V): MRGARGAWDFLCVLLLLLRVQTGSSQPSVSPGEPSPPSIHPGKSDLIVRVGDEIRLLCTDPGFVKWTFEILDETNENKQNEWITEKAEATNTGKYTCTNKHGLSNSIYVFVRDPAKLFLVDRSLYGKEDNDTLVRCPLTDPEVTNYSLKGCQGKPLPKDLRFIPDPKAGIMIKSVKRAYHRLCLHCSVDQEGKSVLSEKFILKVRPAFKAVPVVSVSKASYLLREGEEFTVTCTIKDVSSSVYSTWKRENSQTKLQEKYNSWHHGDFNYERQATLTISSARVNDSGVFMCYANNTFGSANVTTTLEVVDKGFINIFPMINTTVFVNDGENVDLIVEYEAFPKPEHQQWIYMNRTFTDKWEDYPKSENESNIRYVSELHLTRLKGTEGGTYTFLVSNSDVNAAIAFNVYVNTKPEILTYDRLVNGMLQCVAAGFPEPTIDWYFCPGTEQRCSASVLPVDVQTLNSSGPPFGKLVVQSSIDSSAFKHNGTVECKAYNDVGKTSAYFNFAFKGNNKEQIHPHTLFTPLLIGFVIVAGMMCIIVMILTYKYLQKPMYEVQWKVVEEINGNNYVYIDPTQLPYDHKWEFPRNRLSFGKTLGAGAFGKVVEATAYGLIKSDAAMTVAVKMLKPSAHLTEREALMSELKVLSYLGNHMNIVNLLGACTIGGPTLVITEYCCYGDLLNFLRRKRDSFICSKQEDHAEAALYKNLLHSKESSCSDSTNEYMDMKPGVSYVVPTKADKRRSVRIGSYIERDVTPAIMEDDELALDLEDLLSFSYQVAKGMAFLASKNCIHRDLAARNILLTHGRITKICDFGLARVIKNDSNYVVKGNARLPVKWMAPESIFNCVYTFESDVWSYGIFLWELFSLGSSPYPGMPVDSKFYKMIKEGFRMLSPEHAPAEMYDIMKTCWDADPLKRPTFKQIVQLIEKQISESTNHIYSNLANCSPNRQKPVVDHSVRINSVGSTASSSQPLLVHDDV
Sequence of CDC7/Cyclin B1 (Homo sapiens) (O00311 whole entry, looked up): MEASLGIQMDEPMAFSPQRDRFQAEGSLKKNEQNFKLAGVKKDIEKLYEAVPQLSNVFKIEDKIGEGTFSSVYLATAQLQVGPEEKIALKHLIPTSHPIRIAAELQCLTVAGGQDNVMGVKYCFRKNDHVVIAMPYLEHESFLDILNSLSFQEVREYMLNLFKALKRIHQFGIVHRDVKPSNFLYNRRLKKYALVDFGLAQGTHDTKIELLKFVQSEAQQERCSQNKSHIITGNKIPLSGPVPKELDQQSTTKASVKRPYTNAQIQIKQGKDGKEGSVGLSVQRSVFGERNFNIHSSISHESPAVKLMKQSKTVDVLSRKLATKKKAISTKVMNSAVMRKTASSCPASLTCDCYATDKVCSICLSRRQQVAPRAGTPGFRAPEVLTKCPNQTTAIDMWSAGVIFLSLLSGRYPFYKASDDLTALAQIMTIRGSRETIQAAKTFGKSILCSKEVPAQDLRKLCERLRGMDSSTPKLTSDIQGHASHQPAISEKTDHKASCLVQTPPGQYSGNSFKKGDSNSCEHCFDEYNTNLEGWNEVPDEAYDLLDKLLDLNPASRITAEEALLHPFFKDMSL
Sequence of CDC7/Cyclin B1 (Homo sapiens) (P14635 whole entry, looked up): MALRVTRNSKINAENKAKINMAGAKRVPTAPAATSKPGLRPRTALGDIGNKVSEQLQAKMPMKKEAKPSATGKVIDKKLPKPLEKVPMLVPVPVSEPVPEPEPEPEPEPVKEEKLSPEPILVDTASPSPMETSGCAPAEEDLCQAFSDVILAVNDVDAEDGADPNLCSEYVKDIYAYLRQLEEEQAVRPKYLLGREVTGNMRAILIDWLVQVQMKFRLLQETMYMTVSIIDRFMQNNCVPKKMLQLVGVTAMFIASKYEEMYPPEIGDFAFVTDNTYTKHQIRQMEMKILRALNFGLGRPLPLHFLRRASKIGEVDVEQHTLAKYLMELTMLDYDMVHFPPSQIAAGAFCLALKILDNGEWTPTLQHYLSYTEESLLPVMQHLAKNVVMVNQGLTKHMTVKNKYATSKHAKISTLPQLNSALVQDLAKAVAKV
Sequence of Tyrosine-protein kinase receptor UFO (Homo sapiens), P30530 [Q764R] (P30530 whole entry Q764R): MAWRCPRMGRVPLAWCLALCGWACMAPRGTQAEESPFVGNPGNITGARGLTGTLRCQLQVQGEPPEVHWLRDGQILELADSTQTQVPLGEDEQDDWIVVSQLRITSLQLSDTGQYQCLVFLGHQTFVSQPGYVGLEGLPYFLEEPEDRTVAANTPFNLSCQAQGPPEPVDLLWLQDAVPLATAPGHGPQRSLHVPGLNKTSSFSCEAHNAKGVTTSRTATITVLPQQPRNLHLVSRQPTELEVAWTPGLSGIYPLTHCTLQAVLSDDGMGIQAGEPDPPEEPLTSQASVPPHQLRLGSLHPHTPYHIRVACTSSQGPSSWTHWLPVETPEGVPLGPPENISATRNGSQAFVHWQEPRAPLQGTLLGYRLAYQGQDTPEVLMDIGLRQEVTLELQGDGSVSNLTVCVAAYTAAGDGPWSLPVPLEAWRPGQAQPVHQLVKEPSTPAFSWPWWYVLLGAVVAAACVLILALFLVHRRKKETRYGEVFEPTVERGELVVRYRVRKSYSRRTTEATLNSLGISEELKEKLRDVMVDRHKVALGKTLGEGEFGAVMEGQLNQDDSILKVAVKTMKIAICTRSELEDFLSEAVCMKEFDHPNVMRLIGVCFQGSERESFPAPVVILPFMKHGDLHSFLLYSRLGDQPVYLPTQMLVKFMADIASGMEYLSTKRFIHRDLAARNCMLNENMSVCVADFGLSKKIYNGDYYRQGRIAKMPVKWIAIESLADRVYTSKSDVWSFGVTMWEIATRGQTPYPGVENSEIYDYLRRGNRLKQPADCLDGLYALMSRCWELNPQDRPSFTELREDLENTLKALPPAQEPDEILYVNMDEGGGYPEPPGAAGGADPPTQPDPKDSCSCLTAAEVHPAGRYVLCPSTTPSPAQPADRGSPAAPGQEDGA
Sequence of 3-phosphoinositide-dependent protein kinase 1 (Homo sapiens) (O15530 whole entry): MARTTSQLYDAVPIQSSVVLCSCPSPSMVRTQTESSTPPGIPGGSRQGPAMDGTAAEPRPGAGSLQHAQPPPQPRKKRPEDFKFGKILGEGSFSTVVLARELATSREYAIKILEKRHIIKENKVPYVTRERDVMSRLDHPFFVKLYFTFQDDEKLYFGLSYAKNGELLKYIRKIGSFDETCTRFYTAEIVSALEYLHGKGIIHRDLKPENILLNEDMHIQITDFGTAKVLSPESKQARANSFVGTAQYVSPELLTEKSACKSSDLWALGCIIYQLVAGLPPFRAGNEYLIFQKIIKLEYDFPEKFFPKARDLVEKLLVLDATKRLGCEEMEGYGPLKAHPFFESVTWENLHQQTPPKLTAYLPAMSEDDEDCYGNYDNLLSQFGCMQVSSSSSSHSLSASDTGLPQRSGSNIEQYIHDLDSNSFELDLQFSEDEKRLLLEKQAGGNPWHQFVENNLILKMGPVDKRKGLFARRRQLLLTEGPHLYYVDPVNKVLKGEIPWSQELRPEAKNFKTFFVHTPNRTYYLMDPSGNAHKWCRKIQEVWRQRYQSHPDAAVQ
Sequence of Dual specificity protein kinase CLK3 (Homo sapiens) (P49761 whole entry, looked up): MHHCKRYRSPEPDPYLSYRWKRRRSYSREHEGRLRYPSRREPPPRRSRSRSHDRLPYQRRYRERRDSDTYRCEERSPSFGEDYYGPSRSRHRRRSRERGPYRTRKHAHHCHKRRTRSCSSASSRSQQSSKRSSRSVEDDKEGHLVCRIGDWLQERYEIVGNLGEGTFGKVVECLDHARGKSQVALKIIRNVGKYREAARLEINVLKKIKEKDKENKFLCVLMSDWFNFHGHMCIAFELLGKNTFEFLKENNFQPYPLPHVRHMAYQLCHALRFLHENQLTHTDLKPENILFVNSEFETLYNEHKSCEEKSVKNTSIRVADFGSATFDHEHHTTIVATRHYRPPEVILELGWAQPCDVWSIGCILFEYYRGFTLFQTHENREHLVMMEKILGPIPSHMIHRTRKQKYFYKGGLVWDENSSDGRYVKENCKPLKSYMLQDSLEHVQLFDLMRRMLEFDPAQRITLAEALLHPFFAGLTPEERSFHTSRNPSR

`CN1C[C@H](Nc2nc3cc[nH]c3c(=O)n2C)C[C@H](c2ccc3c(c2)OCCO3)C1`: the inhibition result in assay [1], in assay [2], in [3], in [4], in assay [5] and in assay [6] was “inactive” each time. Further, the inhibition entry in assay [7], in assay [8], in assay [9], in assay [10], in assay [11] and in assay [12] was “inactive” each time. Moreover, the inhibition entry in assay [13], in [14], in assay [15], in [16], in assay [18] and in assay [19] was “inactive” in each case. Further, the inhibition entry in assay [20] and in assay [21] was “inactive” in each case. In addition, in [17], the ΔTm – broadly, the change in melting temperature against a reference sample – was 0.2 °C. Besides, in assay [22], the outcome was inactive.
